Activity calls are given as the source filed them. No cut-off for these calls is given here.
Tests used:
[1] = system: PANC-1; test: Anti-austerity activity against nutrient-deprived human PANC-1 cells assessed as cell death incubated for 24 hrs by WST-8 assay; assay type: functional
Method in brief: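 Human PANC-1 pancreatic cancer cells tested in parallel in nutrient-deprived medium (NDM) and in nutrient-rich DMEM. PC50 is the concentration that kills 50% of cells in NDM without toxicity in DMEM.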

[2] = system: PANC-1; test: Induction of morphological changes in human PANC-1 cells cultured in nutrient-deprived medium assessed as cell death measured after 24 hrs by ethidium bromide/acridine orange staining based phase contrast microscopy; assay type: functional; details: dose 1.25-5 µM
Method in brief: (§1)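 PANC-1 cells (2 × 10^5/well) attached in DMEM for 24 h, washed twice with PBS, then treated in NDM (1.25, 2.5, 5 μM; control in NDM alone) for 24 h. Stained with ethidium bromide/acridine orange and imaged in phase-contrast and red/green fluorescence modes (20× objective).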

[3] = system: PANC-1; test: Induction of necrosis in human PANC-1 cells cultured in nutrient-deprived medium assessed as round cell morphology at 5 uM measured after 24 hrs by ethidium bromide/acridine orange staining based phase contrast microscopy; assay type: functional; method in brief: as §1
[4] = system: PANC-1; test: Induction of necrosis in human PANC-1 cells cultured in nutrient-deprived medium assessed as membrane blebbing at 5 uM measured after 24 hrs by ethidium bromide/acridine orange staining based phase contrast microscopy; assay type: functional, cell-based; method in brief: as §1
[5] = system: PANC-1; test: Induction of necrosis in human PANC-1 cells cultured in nutrient-deprived medium assessed as rupture of cell membrane at 5 uM measured after 24 hrs by ethidium bromide/acridine orange staining based phase contrast microscopy; assay type: functional; method in brief: as §1
[6] = system: PANC-1; test: Induction of necrosis in human PANC-1 cells cultured in nutrient-deprived medium assessed as leakage of cellular contents in to the medium at 5 uM measured after 24 hrs by ethidium bromide/acridine orange staining based phase contrast microscopy; assay type: functional, cell-based; method in brief: as §1
[7] = system: PANC-1; test: Inhibition of cell migration in human PANC1 cells assessed as wound length at 5 uM cultured in nutrient rich DMEM medium measured after 48 hrs by wound healing assay relative to T0; assay type: functional; set-up: scale not given: the % may be the effect or the level left
Method in brief: (§2)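 PANC-1 monolayers (5 × 10^5 cells/well), attached 24 h, scratched about 600 μm with a pipet tip, washed with PBS. Exposed in DMEM to 0–10 μM for 48 h in triplicate. Wound length measured at 10 points on phase-contrast images and expressed relative to initial length at T0.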

[8] = system: PANC-1; test: Inhibition of cell migration in human PANC1 cells assessed as wound length at 10 uM cultured in nutrient rich DMEM medium measured after 48 hrs by wound healing assay relative to T0; assay type: functional; set-up: scale not given: the % may be the effect or the level left; method in brief: as §2
[9] = system: PANC-1; test: Inhibition of colony formation in human PANC-1 cells at 2.5 uM cultured in nutrient rich DMEM medium measured after 24 hrs by crystal violet staining based assay relative to control; assay type: functional
Method in brief: (§3)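 PANC-1 cells (5 × 10^2/well) attached in DMEM for 24 h, then exposed to 0, 2.5, 5 or 10 μM in DMEM for 24 h (triplicate). Washed, grown in fresh compound-free DMEM for 12 days, fixed in 4% formaldehyde and stained with crystal violet for 10 min. Colony area measured as a percentage of well area.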

[10] = system: PANC-1; test: Inhibition of colony formation in human PANC-1 cells at 5 uM cultured in nutrient rich DMEM medium measured after 24 hrs by crystal violet staining based assay relative to control; assay type: functional; method in brief: as §3
[11] = system: PANC-1; test: Inhibition of colony formation in human PANC-1 cells at 10 uM cultured in nutrient rich DMEM medium measured after 24 hrs by crystal violet staining based assay relative to control; assay type: functional; method in brief: as §3
[12] = system: PANC-1; test: Inhibition of colony formation in human PANC-1 cells cultured in nutrient rich DMEM medium measured after 24 hrs by crystal violet staining based assay; assay type: functional, cell-based; details: dose 2.5-10 µM; method in brief: as §3
[13] = system: PANC-1; test: Anticancer activity against human PANC-1 cells assessed as inhibition of cell motility at 10 uM measured within 90 mins by digital cell imaging analysis; assay type: functional, cell-based; details: time min <=90
Method in brief: (§4)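 PANC-1 cells (3 × 10^6) in 35 mm dishes in nutrient-deprived medium (NDM), treated with 10 μM; kept in a stage-top incubator at 37 °C, 5% CO2. Phase-contrast images taken every 10 min for 24 h (145 frames, 20× objective). Untreated cells in NDM served as control.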

[14] = system: PANC-1; test: Anticancer activity against human PANC-1 cells assessed as induction of morphological changes at 10 uM measured after 7 hrs by digital cell imaging analysis; assay type: functional, cell-based; method in brief: as §4
[15] = system: PANC-1; test: Anticancer activity against human PANC-1 cells assessed as cell death at 10 uM measured after 13 hrs by digital cell imaging analysis; assay type: functional, cell-based; method in brief: as §4
[16] = system: PANC-1; test: Anticancer activity against human PANC-1 cells assessed as cell death at 10 uM measured within 20 hrs by digital cell imaging analysis relative to control; assay type: functional
Method in brief: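 PANC-1 cells (3 × 10^6) in 35 mm dishes were exposed to 10 μM compound in nutrient-deprived medium in a stage-top incubator at 37 °C, 5% CO2. Phase-contrast images were taken every 10 min for 24 h (145 frames, 20× objective). Untreated cells in NDM served as control.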

[17] = system: PANC-1; test: Induction of apoptotic cell death in human PANC-1 cells cultured in nutrient-deprived medium assessed as membrane blebbing at 5 uM measured after 24 hrs by Hoechst 33342 staining based phase-contrast digital microscopy; assay type: functional
Method in brief: (§5)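 Cells (2 × 10^5) plated in 35 mm dishes, left 24 h to attach, washed twice with PBS, then given 5 μM in NDM for 24 h. Hoechst 33342 added directly to the medium for 5 min. Imaged in phase-contrast and fluorescence modes (20× objective).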

[18] = system: PANC-1; test: Induction of apoptotic cell death in human PANC-1 cells cultured in nutrient-deprived medium assessed as leakage of cellular contents in to the medium at 5 uM measured after 24 hrs by Hoechst 33342 staining based phase-contrast digital microscopy; assay type: functional; method in brief: as §5
[19] = system: PANC-1; test: Induction of apoptotic cell death in human PANC-1 cells cultured in nutrient-deprived medium assessed as intact nuclei at 5 uM measured after 24 hrs by Hoechst 33342 staining based phase-contrast digital microscopy; assay type: functional; method in brief: as §5
[20] = system: PANC-1; test: Induction of apoptotic cell death in human PANC-1 cells cultured in nutrient-deprived medium assessed as chromatin fragmentation at 5 uM measured after 24 hrs by Hoechst 33342 staining based phase-contrast digital microscopy; assay type: functional; method in brief: as §5
[21] = system: PANC-1; test: Induction of apoptotic cell death in human PANC-1 cells cultured in nutrient-deprived medium assessed as formation of apoptotic bodies at 5 uM measured after 24 hrs by Hoechst 33342 staining based phase-contrast digital microscopy; assay type: functional; method in brief: as §5
[22] = system: PANC-1; test: Induction of apoptosis in human PANC-1 cells assessed as inhibition of Bcl-2 after 6 hrs by Western blot analysis; assay type: functional, cell-based; details: dose 2.5-40 µM
Method in brief: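 PANC-1 cells in NDM or DMEM exposed to compound at different concentrations for 6 h, then immunoblotted for Bcl-2, Bcl-xL and caspase-3.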

COc1cc(OC)c(-c2ccc(O)c3c(OC)cc(C)cc23)c2c1C(C)=N[C@H](C)C2
Activity [1]: Dose-dependent effect
PC50 [1]: 2.5 µM
Activity [2]: Dose-dependent effect
Activity [3]: Active
Activity [4]: Active
Activity [5]: Active
Activity [6]: Active
Activity [7]: 58%
Activity [8]: 11%
inhibition at 2.5 µM [9]: ≤ 90%
inhibition at 5 µM [10]: 100%
inhibition at 10 µM [11]: 100%
inhibition [12]: Dose-dependent effect
inhibition [13]: Active
Activity [14]: Active
Activity [15]: Active
Activity [16]: 100%
Activity [17]: Active
Activity [18]: Active
Activity [19]: Active
Activity [20]: inactive
Activity [21]: inactive
inhibition [22]: Active

— ChEMBL document CHEMBL4680108, “Ancistrolikokine E, a 5,8'-Coupled Naphthylisoquinoline Alkaloid, Eliminates the Tolerance of Cancer Cells to Nutrition Starvation by Inhibition of the Akt/mTOR/Autophagy Signaling Pathway” (2018)
